Values after ≈ are worked out from the molar mass of the structure shown.
Key:
Assay type in all cases: functional
Pseudomonas aeruginosa [1] = assay: Antibacterial activity against Pseudomonas aeruginosa PA5026 assessed as time required for reduction of bacterial load to 3 log CFU/ml at 0.2 mg/ml up to 48 hrs by time-kill assay
Outline: (§1)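 Overnight cultures were diluted and grown at 37°C to OD600 ≈0.3, then set at 5 × 10^5–1 × 10^6 CFU/ml in 10 ml CAMHB. Drug was added at 0.2, 0.6 or 2.0 mg/ml, and cultures were shaken at 37°C. Samples taken at 0, 0.5, 1, 2, 4, 8 and 24 h were washed twice in CAMHB, diluted in saline and plated on Mueller-Hinton agar. Plates were incubated up to 48 h before colony counting.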

Pseudomonas aeruginosa [2] = assay: Antibacterial activity against Pseudomonas aeruginosa PA876 assessed as time required for reduction of bacterial load to 3 log CFU/ml at 0.2 mg/ml up to 48 hrs by time-kill assay; outline: as §1
Pseudomonas aeruginosa [3] = assay: Antibacterial activity against Pseudomonas aeruginosa ATCC 27853 assessed as time required for reduction of bacterial load to 3 log CFU/ml at 0.6 mg/ml up to 48 hrs by time-kill assay
Pseudomonas aeruginosa [4] = assay: Antibacterial activity against Pseudomonas aeruginosa PA5020 assessed as time required for reduction of bacterial load to 3 log CFU/ml at 0.2 mg/ml up to 48 hrs by time-kill assay; outline: as §1
Pseudomonas aeruginosa [5] = assay: Antibacterial activity against Pseudomonas aeruginosa ATCC 27853 assessed as inhibition of biofilm formation by microtiter plate reader assay
Pseudomonas aeruginosa [6] = assay: Antibacterial activity against Pseudomonas aeruginosa PA1022 assessed as time required for reduction of bacterial load to 3 log CFU/ml at 2 mg/ml up to 48 hrs by time-kill assay; outline: as §1
Pseudomonas aeruginosa [7] = assay: Antibacterial activity against Pseudomonas aeruginosa PA876 assessed as time required for reduction of bacterial load to 3 log CFU/ml at 0.6 mg/ml up to 48 hrs by time-kill assay; outline: as §1
Pseudomonas aeruginosa [8] = assay: Antibacterial activity against Pseudomonas aeruginosa PA880 assessed as time required for reduction of bacterial load to 3 log CFU/ml at 0.2 mg/ml up to 48 hrs by time-kill assay; outline: as §1
Pseudomonas aeruginosa [9] = assay: Antibacterial activity against Pseudomonas aeruginosa by broth dilution method
Outline: (§2)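 Broth microdilution MIC per CLSI reference method; twofold serial dilutions in cation-adjusted Mueller-Hinton broth. […] Endpoint read by OD600 and confirmed visually.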

Pseudomonas aeruginosa [10] = assay: Antibacterial activity against Pseudomonas aeruginosa PA1054 assessed as time required for reduction of bacterial load to 3 log CFU/ml at 2 mg/ml up to 48 hrs by time-kill assay; outline: as §1
Pseudomonas aeruginosa [11] = assay: Antibacterial activity against Pseudomonas aeruginosa PA899 assessed as time required for reduction of bacterial load to 3 log CFU/ml at 0.6 mg/ml up to 48 hrs by time-kill assay; outline: as §1
Pseudomonas aeruginosa [12] = assay: Antibacterial activity against Pseudomonas aeruginosa PA5026 assessed as time required for reduction of bacterial load to 3 log CFU/ml at 0.6 mg/ml up to 48 hrs by time-kill assay; outline: as §1
Pseudomonas aeruginosa [13] = assay: Antibacterial activity against Pseudomonas aeruginosa PA1022 assessed as time required for reduction of bacterial load to 3 log CFU/ml at 0.6 mg/ml up to 48 hrs by time-kill assay; outline: as §1
Pseudomonas aeruginosa [14] = assay: Antibacterial activity against Pseudomonas aeruginosa PA5063 assessed as inhibition of biofilm formation by microtiter plate reader assay
Outline: (§3)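 Biofilms of cystic fibrosis P. aeruginosa isolates were grown and tested by a previously described method. The endpoint was the biofilm inhibitory concentration, the drug level that prevents biofilm cell growth, compared against planktonic broth-microdilution MICs.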

Pseudomonas aeruginosa [15] = assay: Antibacterial activity against Pseudomonas aeruginosa PA5020 assessed as time required for reduction of bacterial load to 3 log CFU/ml at 0.6 mg/ml up to 48 hrs by time-kill assay; outline: as §1
Pseudomonas aeruginosa [16] = assay: Antibacterial activity against Pseudomonas aeruginosa PA5026 by broth dilution method; outline: as §2
Pseudomonas aeruginosa [17] = assay: Antibacterial activity against Pseudomonas aeruginosa PA1036 assessed as time required for reduction of bacterial load to 3 log CFU/ml at 0.6 mg/ml up to 48 hrs by time-kill assay; outline: as §1
Pseudomonas aeruginosa [18] = assay: Antibacterial activity against Pseudomonas aeruginosa PA5043 assessed as time required for reduction of bacterial load to 3 log CFU/ml at 0.2 mg/ml up to 48 hrs by time-kill assay; outline: as §1
Pseudomonas aeruginosa [19] = assay: Antibacterial activity against Pseudomonas aeruginosa PA1054 assessed as inhibition of biofilm formation by microtiter plate reader assay; conditions: for MIC: Pseudomonas aeruginosa, PA1054; outline: as §3
Pseudomonas aeruginosa [20] = assay: Antibacterial activity against Pseudomonas aeruginosa PA5026 assessed as time required for reduction of bacterial load to 3 log CFU/ml at 2 mg/ml up to 48 hrs by time-kill assay; outline: as §1
Pseudomonas aeruginosa [21] = assay: Antibacterial activity against Pseudomonas aeruginosa PA1036 assessed as time required for reduction of bacterial load to 3 log CFU/ml at 2 mg/ml up to 48 hrs by time-kill assay; outline: as §1
Pseudomonas aeruginosa [22] = assay: Antibacterial activity against Pseudomonas aeruginosa PA876 assessed as time required for reduction of bacterial load to 3 log CFU/ml at 2 mg/ml up to 48 hrs by time-kill assay; outline: as §1
Pseudomonas aeruginosa [23] = assay: Antibacterial activity against Pseudomonas aeruginosa PA1022 assessed as time required for reduction of bacterial load to 3 log CFU/ml at 0.2 mg/ml up to 48 hrs by time-kill assay; outline: as §1
[24] = system: Achromobacter xylosoxidans; assay: Antibacterial activity against Alcaligenes xylosoxidans by broth dilution method
Staphylococcus aureus [25] = assay: Antibacterial activity against methicillin-resistant Staphylococcus aureus by broth dilution method; outline: as §2
Pseudomonas aeruginosa [26] = assay: Antibacterial activity against Pseudomonas aeruginosa ATCC 27853 assessed as time required for reduction of bacterial load to 3 log CFU/ml at 0.2 mg/ml up to 48 hrs by time-kill assay
Pseudomonas aeruginosa [27] = assay: Antibacterial activity against Pseudomonas aeruginosa PA861 assessed as time required for reduction of bacterial load to 3 log CFU/ml at 0.2 mg/ml up to 48 hrs by time-kill assay; outline: as §1
Pseudomonas aeruginosa [28] = assay: Antibacterial activity against Pseudomonas aeruginosa PA861 assessed as time required for reduction of bacterial load to 3 log CFU/ml at 0.6 mg/ml up to 48 hrs by time-kill assay; outline: as §1
Staphylococcus aureus [29] = assay: Antibacterial activity against methicillin-sensitive Staphylococcus aureus by broth dilution method
Pseudomonas aeruginosa [30] = assay: Antibacterial activity against Pseudomonas aeruginosa PA880 assessed as time required for reduction of bacterial load to 3 log CFU/ml at 2 mg/ml up to 48 hrs by time-kill assay; outline: as §1
Pseudomonas aeruginosa [31] = assay: Antibacterial activity against Pseudomonas aeruginosa PA881 assessed as time required for reduction of bacterial load to 3 log CFU/ml at 0.2 mg/ml up to 48 hrs by time-kill assay; outline: as §1
Pseudomonas aeruginosa [32] = assay: Antibacterial activity against Pseudomonas aeruginosa PA899 assessed as time required for reduction of bacterial load to 3 log CFU/ml at 0.2 mg/ml up to 48 hrs by time-kill assay; outline: as §1
Pseudomonas aeruginosa [33] = assay: Antibacterial activity against Pseudomonas aeruginosa PA861 by broth dilution method; outline: as §2

C[C@H]1[C@H](NC(=O)/C(=N\OC(C)(C)C(=O)O)c2csc(N)n2)C(=O)N1S(=O)(=O)O [AZTREONAM]
Time (Pseudomonas aeruginosa [1]): >24 h
Time (Pseudomonas aeruginosa [2]): >24 h
Time (Pseudomonas aeruginosa [3]): 24 h
Time (Pseudomonas aeruginosa [4]): >24 h
BBC (Pseudomonas aeruginosa [5]): >256 µg/mL
Time (Pseudomonas aeruginosa [6]): 24 h
Time (Pseudomonas aeruginosa [7]): >24 h
Time (Pseudomonas aeruginosa [8]): 4 h
MIC50 (Pseudomonas aeruginosa [9]): 4 µg/mL (≈ 9.19 µM)
MIC90 (Pseudomonas aeruginosa [9]): 128 µg/mL (≈ 294 µM)
Time (Pseudomonas aeruginosa [10]): 24 h
Time (Pseudomonas aeruginosa [11]): 24 h
Time (Pseudomonas aeruginosa [12]): >24 h
Time (Pseudomonas aeruginosa [13]): >24 h
BBC (Pseudomonas aeruginosa [14]): >256 µg/mL
Time (Pseudomonas aeruginosa [15]): >24 h
MIC (Pseudomonas aeruginosa [16]): > 128 µg/mL
Time (Pseudomonas aeruginosa [17]): 24 h
Time (Pseudomonas aeruginosa [18]): 8 h
BBC (Pseudomonas aeruginosa [19]): >64 µg/mL
MIC (Pseudomonas aeruginosa [19]): 4 µg/mL (≈ 9.19 µM)
Time (Pseudomonas aeruginosa [20]): >24 h
Time (Pseudomonas aeruginosa [21]): 24 h
Time (Pseudomonas aeruginosa [22]): >24 h
Time (Pseudomonas aeruginosa [23]): >24 h
MIC50 [24]: 64 µg/mL (≈ 147 µM)
MIC90 [24]: > 128 µg/mL
MIC50 (Staphylococcus aureus [25]): > 512 µg/mL
MIC90 (Staphylococcus aureus [25]): > 512 µg/mL
Time (Pseudomonas aeruginosa [26]): 24 h
Time (Pseudomonas aeruginosa [27]): >24 h
Time (Pseudomonas aeruginosa [28]): >24 h
MIC50 (Staphylococcus aureus [29]): > 128 µg/mL
MIC90 (Staphylococcus aureus [29]): > 128 µg/mL
Time (Pseudomonas aeruginosa [30]): 4 h
Time (Pseudomonas aeruginosa [31]): 8 h
Time (Pseudomonas aeruginosa [32]): >24 h
MIC (Pseudomonas aeruginosa [33]): 128 µg/mL (≈ 294 µM)

C[C@H]1COc2c(N3CCN(C)CC3)c(F)cc3c(=O)c(C(=O)O)cn1c23.C[C@H]1COc2c(N3CCN(C)CC3)c(F)cc3c(=O)c(C(=O)O)cn1c23.O [LEVOFLOXACIN]
Time (Pseudomonas aeruginosa [1]): <=0.5 hr
Time (Pseudomonas aeruginosa [2]): <=0.5 hr
Time (Pseudomonas aeruginosa [3]): <=0.5 hr
Time (Pseudomonas aeruginosa [4]): 4 h
BBC (Pseudomonas aeruginosa [5]): 2 µg/mL
Time (Pseudomonas aeruginosa [6]): <=0.5 hr
Time (Pseudomonas aeruginosa [7]): <=0.5 hr
Time (Pseudomonas aeruginosa [8]): <=0.5 hr
MIC50 (Pseudomonas aeruginosa [9]): 2 µg/mL
MIC90 (Pseudomonas aeruginosa [9]): 8 µg/mL
Time (Pseudomonas aeruginosa [10]): <=0.5 hr
Time (Pseudomonas aeruginosa [11]): <=0.5 hr
Time (Pseudomonas aeruginosa [12]): <=0.5 hr
Time (Pseudomonas aeruginosa [13]): <=0.5 hr
BBC (Pseudomonas aeruginosa [14]): 1 µg/mL
Time (Pseudomonas aeruginosa [15]): 4 h
MIC (Pseudomonas aeruginosa [16]): 8 µg/mL
Time (Pseudomonas aeruginosa [17]): <=0.5 hr
Time (Pseudomonas aeruginosa [18]): <=0.5 hr
BBC (Pseudomonas aeruginosa [19]): 1 µg/mL
Time (Pseudomonas aeruginosa [20]): <=0.5 hr
Time (Pseudomonas aeruginosa [21]): <=0.5 hr
Time (Pseudomonas aeruginosa [22]): <=0.5 hr
Time (Pseudomonas aeruginosa [23]): <=0.5 hr
MIC50 [24]: 4 µg/mL
MIC90 [24]: 16 µg/mL
MIC50 (Staphylococcus aureus [25]): 4 µg/mL
MIC90 (Staphylococcus aureus [25]): 32 µg/mL
Time (Pseudomonas aeruginosa [26]): <=0.5 hr
Time (Pseudomonas aeruginosa [27]): <=0.5 hr
Time (Pseudomonas aeruginosa [28]): <=0.5 hr
MIC50 (Staphylococcus aureus [29]): 0.125 µg/mL
MIC90 (Staphylococcus aureus [29]): 0.25 µg/mL
Time (Pseudomonas aeruginosa [30]): <=0.5 hr
Time (Pseudomonas aeruginosa [31]): <=0.5 hr
Time (Pseudomonas aeruginosa [32]): <=0.5 hr
MIC (Pseudomonas aeruginosa [33]): 32 µg/mL

NC[C@H]1O[C@H](O[C@H]2[C@H](O)[C@@H](O[C@H]3O[C@H](CO)[C@@H](O)[C@H](N)[C@H]3O)[C@H](N)C[C@@H]2N)[C@H](N)C[C@@H]1O [TOBRAMYCIN]
Time (Pseudomonas aeruginosa [1]): 2 h
Time (Pseudomonas aeruginosa [2]): 4 h
Time (Pseudomonas aeruginosa [3]): <=0.5 hr
Time (Pseudomonas aeruginosa [4]): 4 h
BBC (Pseudomonas aeruginosa [5]): 1 µg/mL
Time (Pseudomonas aeruginosa [6]): 4 h
Time (Pseudomonas aeruginosa [7]): 4 h
Time (Pseudomonas aeruginosa [8]): <=0.5 hr
MIC50 (Pseudomonas aeruginosa [9]): 2 µg/mL (≈ 4.28 µM)
MIC90 (Pseudomonas aeruginosa [9]): > 32 µg/mL
Time (Pseudomonas aeruginosa [10]): <=0.5 hr
Time (Pseudomonas aeruginosa [11]): <=0.5 hr
Time (Pseudomonas aeruginosa [12]): 1 h
Time (Pseudomonas aeruginosa [13]): 4 h
BBC (Pseudomonas aeruginosa [14]): 2 µg/mL
Time (Pseudomonas aeruginosa [15]): 2 h
MIC (Pseudomonas aeruginosa [16]): 32 µg/mL (≈ 68.4 µM)
Time (Pseudomonas aeruginosa [17]): <=0.5 hr
Time (Pseudomonas aeruginosa [18]): 2 h
BBC (Pseudomonas aeruginosa [19]): 1 µg/mL
MIC (Pseudomonas aeruginosa [19]): 1 µg/mL (≈ 2.14 µM)
Time (Pseudomonas aeruginosa [20]): <=0.5 hr
Time (Pseudomonas aeruginosa [21]): <=0.5 hr
Time (Pseudomonas aeruginosa [22]): 4 h
Time (Pseudomonas aeruginosa [23]): 4 h
MIC50 [24]: > 32 µg/mL
MIC90 [24]: > 32 µg/mL
MIC50 (Staphylococcus aureus [25]): 128 µg/mL (≈ 274 µM)
MIC90 (Staphylococcus aureus [25]): > 128 µg/mL
Time (Pseudomonas aeruginosa [26]): <=0.5 hr
Time (Pseudomonas aeruginosa [27]): 8 h
Time (Pseudomonas aeruginosa [28]): 8 h
MIC50 (Staphylococcus aureus [29]): 0.125 µg/mL (≈ 0.267 µM)
MIC90 (Staphylococcus aureus [29]): 32 µg/mL (≈ 68.4 µM)
Time (Pseudomonas aeruginosa [30]): <=0.5 hr
Time (Pseudomonas aeruginosa [31]): <=0.5 hr
Time (Pseudomonas aeruginosa [32]): <=0.5 hr
MIC (Pseudomonas aeruginosa [33]): 16 µg/mL (≈ 34.2 µM)
